# Legend:
# [1] = species: Cavia porcellus; assay: Inotropic response in electrically driven left atrium from reserpine-treated guinea pig with 8-phenyl theophylline (10 e-5)at the concentration of 5 x 10 e-5 M; format: functional, Cardiac atrium
# Summary of the method: (§1)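 Guinea pigs pretreated with reserpine 2 mg/kg ip at 48 and 24 h before sacrifice; atria unresponsive to tyramine 2 μg/mL used. Left atrium paced at 1.5 Hz (3-ms square pulses, 10–20% above threshold, 0.5 g load). 8-Phenyltheophylline 10 μM preincubated 20 min after 90 min equilibration, then agents added cumulatively, 5 min each. Isometric developed tension as % over control; six assays from six experiments.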
# [2] = species: Cavia porcellus; assay: Inotropic response in electrically driven left atrium from reserpine-treated guinea pig with 8-phenyl theophylline (10 e-5)at the concentration of 10 e-3 M; format: functional, Cardiac atrium; summary of the method: as §1
# [3] = species: Cavia porcellus; assay: Inotropic response in electrically driven left atrium from reserpine-treated guinea pig with VER (10 e-7) at the concentration of 5 x10 e-5 M; format: functional, Cardiac atrium
# Summary of the method: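 Left atrium from reserpine-treated guinea pigs (2 mg/kg ip, 48 and 24 h prior; tyramine 2 μg/mL check), paced at 1.5 Hz with 3-ms pulses. Verapamil 0.1 μM added 10 min before cumulative agent additions (5 min each), after 90 min equilibration. Isometric developed tension as % increase over control; seven assays from seven experiments.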
# [4] = species: Cavia porcellus; assay: Inotropic response in electrically driven left atrium from reserpine-treated guinea pig with 8-phenyl theophylline (10 e-5) at the concentration of 10 e-5 M; format: functional, Cardiac atrium; summary of the method: as §1
# [5] = species: Cavia porcellus; assay: Inotropic response in electrically driven left atrium from reserpine-treated guinea pig without ADA at the concentration of 5 x 10 e-4 M; format: functional, Cardiac atrium
# Summary of the method: (§2)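 Control arm: electrically driven left atrium (1.5 Hz, 3-ms pulses, 0.5 g load) from guinea pigs given reserpine 2 mg/kg ip at 48 and 24 h, tyramine-unresponsive; no adenosine deaminase. Cumulative additions after 90 min equilibration, 5 min per concentration. Isometric developed tension, % over control; six assays from six experiments.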
# [6] = species: Cavia porcellus; assay: Inotropic response in electrically driven left atrium from reserpine-treated guinea pig without ADA at the concentration of 5 x 10 e-5 M; format: functional, Cardiac atrium; summary of the method: as §2
# [7] = species: Cavia porcellus; assay: Inotropic response in electrically driven left atrium from reserpine-treated guinea pig with 8-phenyl theophylline (10 e-5)at the concentration of 5 x 10 e-4 M; format: functional, Cardiac atrium; summary of the method: as §1
# [8] = species: Cavia porcellus; assay: Effect on frequency rate of spontaneously beating atria from reserpine treated guinea pigs at the concentration of 10 e-4 M; format: functional
# [9] = species: Cavia porcellus; assay: Effect on contractile force of spontaneously beating atria from reserpine treated guinea pigs at the concentration of 2 x 10 e-3 M; format: functional
# [10] = species: Cavia porcellus; assay: Inotropic effect in electrically driven left atrium from reserpine-treated guinea pig without 8-phenyl theophylline at the concentration of 5 x 10 e-4 M; format: functional, Cardiac atrium
# Summary of the method: (§3)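 Paced left atrium from reserpine-pretreated, tyramine-unresponsive guinea pigs (0.5 g load, 1.5 Hz, 3-ms pulses). Cumulative additions of agent, 5 min each, with no 8-phenyltheophylline present. Developed tension as % increase over control. Mean ± SEM of six assays from six experiments; Student's t test against the 8-phenyltheophylline-treated preparations.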
# [11] = species: Cavia porcellus; assay: Inotropic response in electrically driven left atrium from reserpine-treated guinea pig with ADA (2 units/ml) at the concentration of 10 e-3 M; format: functional, Cardiac atrium
# Summary of the method: (§4)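 Reserpinized guinea pigs (2 mg/kg ip, 48 and 24 h before death), tyramine-unresponsive atria. Electrically driven left atrium (1.5 Hz, 3-ms pulses, 0.5 g load) preincubated 20 min with adenosine deaminase after 90 min equilibration. Agents added cumulatively, 5 min per concentration. Developed tension recorded isometrically, % increase over control or % inhibition; six assays from six experiments, Student's t test.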
# [12] = Logarithm of the sum of contributions of each atom to the total lipophilicity of the molecule; format: physicochemical; conditions: octanol/water
# [13] = species: Cavia porcellus; assay: Inotropic effect in electrically driven left atrium from reserpine-treated guinea pig without 8-phenyl theophylline at the concentration of 10 e-3 M; format: functional, Cardiac atrium; summary of the method: as §3
# [14] = species: Cavia porcellus; assay: Inotropic response in electrically driven left atrium from reserpine-treated guinea pig with 8-phenyl theophylline (10 e-5)at the concentration of 10 e-4 M; format: functional, Cardiac atrium; summary of the method: as §1
# [15] = species: Cavia porcellus; assay: Inotropic response in electrically driven left atrium from reserpine-treated guinea pig with ADA (2 units/ml) at the concentration of 2 x 10 e-3 M; format: functional, Cardiac atrium; summary of the method: as §4
# [16] = species: Cavia porcellus; assay: Inotropic response in electrically driven left atrium from reserpine-treated guinea pig with 8-phenyl theophylline (10 e-5)at the concentration of 2 x 10 e-3 M; format: functional, Cardiac atrium; summary of the method: as §1
# [17] = species: Cavia porcellus; assay: Effect on frequency rate of spontaneously beating atria from reserpine treated guinea pigs at the concentration of 2 x 10 e-3 M; format: functional
# [18] = species: Cavia porcellus; assay: Inotropic response in electrically driven left atrium from reserpine-treated guinea pig with ADA (2 units/ml) at the concentration of 10 e-5 M; format: functional, Cardiac atrium; summary of the method: as §4
# [19] = species: Cavia porcellus; assay: Inotropic response in electrically driven left atrium from reserpine-treated guinea pig with 8-pH (10 e-5)at the concentration of 5 x 10 e-5 M; format: functional, Cardiac atrium; summary of the method: as §1
# [20] = species: Cavia porcellus; assay: Inotropic response in electrically driven left atrium from reserpine-treated guinea pig with 8-pH (10 e-5)at the concentration of 10 e-5 M; format: functional, Cardiac atrium; summary of the method: as §1
# [21] = species: Cavia porcellus; assay: Inotropic response in electrically driven left atrium from reserpine-treated guinea pig with 8-pH (10 e-5)at the concentration of 10 e-4 M; format: functional, Cardiac atrium; summary of the method: as §1
# [22] = species: Cavia porcellus; assay: Inotropic response in electrically driven left atrium from reserpine-treated guinea pig with 8-pH (10 e-5)at the concentration of 5 x 10 e-4 M; format: functional, Cardiac atrium; summary of the method: as §1
# [23] = species: Cavia porcellus; assay: Inotropic response in electrically driven left atrium from reserpine-treated guinea pig with 8-pH (10 e-5)at the concentration of 2 x 10 e-3 M; format: functional, Cardiac atrium; summary of the method: as §1
# [24] = species: Cavia porcellus; assay: Inotropic response in electrically driven left atrium from reserpine-treated guinea pig with ADA (2 units/ml) at the concentration of 10 e-5 M (% inhibition of contractile response) (p<0.001); format: functional, Cardiac atrium
# [25] = species: Cavia porcellus; assay: Inotropic response in electrically driven left atrium from reserpine-treated guinea pig with 8-pH (10 e-5)at the concentration of 10 e-3 M; format: functional, Cardiac atrium; summary of the method: as §1
SMILES,Increase [3],Increase [6],Increase [8],Increase [9],Increase [10],Increase [11],logP [12],Increase [13],Increase [15],Increase [17],other results
CC1CC(=O)c2ccc(O)nc2C1 (stereo not given),2.45%,25%,3.29%,80.98%,38.88%,20.63%,0.45,56.72%,39.98%,26.44%,Increase [1]: 3.95%; Increase [2]: 25.45%; Increase [4]: 0.29%; Increase [5]: 36.16%; Increase [7]: 15.18%; Increase [14]: 8.67%; Increase [16]: 52.56%; Increase [18]: 2.48%
CC(=O)c1cc(C#N)c(O)nc1C,19.5%,13.32%,6.62%,64.11%,48.18%,37.93%,-0.1,56.71%,80.21%,22.98%,Increase [19]: 11.59%; Increase [20]: 7.75%; Increase [21]: 23.03%; Increase [22]: 40.37%; Increase [23]: 58.97%; Increase [24]: 3.42%; Increase [25]: 50.44%
